In brackets after ≈: the same amount, converted by molar mass. Values belong to the compound of their own block, whether it stands above or below them.
Legend:
Staphylococcus aureus [1] = assay: Antibacterial activity against methicillin-susceptible and beta-lactamase-producing Staphylococcus aureus Type A TX01117 using 5x10^5 CFU/ml standard inoculum after 24 hrs by CLSI broth microdilution method; format: functional; conditions: Type A TX01117, 24 h
Staphylococcus aureus [2] = assay: Antibacterial activity against methicillin-susceptible and beta-lactamase-producing Staphylococcus aureus Type C using 5x10^7 CFU/ml high inoculum after 24 hrs by CLSI broth microdilution method; format: functional
Staphylococcus aureus [3] = assay: Antibacterial activity against methicillin-susceptible and beta-lactamase-producing Staphylococcus aureus Type C using 5x10^5 CFU/ml standard inoculum after 24 hrs by CLSI broth microdilution method; format: functional
Staphylococcus aureus [4] = assay: Antibacterial activity against methicillin-susceptible and beta-lactamase-negative Staphylococcus aureus ATCC 25923 using 5x10^5 CFU/ml standard inoculum after 24 hrs by CLSI broth microdilution method; format: functional; conditions: ATCC 25923, 24 h
Staphylococcus aureus [5] = assay: Antibacterial activity against methicillin-susceptible and beta-lactamase-negative Staphylococcus aureus using 5x10^5 CFU/ml standard inoculum after 24 hrs by CLSI broth microdilution method
Staphylococcus aureus [6] = assay: Antibacterial activity against methicillin-susceptible and beta-lactamase-producing Staphylococcus aureus Type A TX01117 using 5x10^7 CFU/ml high inoculum after 24 hrs by CLSI broth microdilution method; format: functional; conditions: Type A TX01117, 24 h
Staphylococcus aureus [7] = assay: Antibacterial activity against methicillin-susceptible and beta-lactamase-producing Staphylococcus aureus Type B using 5x10^7 CFU/ml high inoculum after 24 hrs by CLSI broth microdilution method; format: functional
Staphylococcus aureus [8] = assay: Antibacterial activity against methicillin-susceptible and beta-lactamase-negative Staphylococcus aureus ATCC 25923 using 5x10^7 CFU/ml high inoculum after 24 hrs by CLSI broth microdilution method; format: functional; conditions: ATCC 25923, 24 h
Staphylococcus aureus [9] = assay: Antibacterial activity against methicillin-susceptible and beta-lactamase-producing Staphylococcus aureus Type B using 5x10^5 CFU/ml standard inoculum after 24 hrs by CLSI broth microdilution method; format: functional
Staphylococcus aureus [10] = assay: Antibacterial activity against methicillin-susceptible Staphylococcus aureus using 5x10^5 CFU/ml standard inoculum assessed as bacterial growth inhibition at 16 ug/ml; format: functional; design: scale not given: the % may be the effect or the level left
Summary of the method: (§1)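 98 MSSA clinical isolates from skin/soft tissue infection, hospital-acquired pneumonia, endocarditis and haemodialysis bacteraemia; testers were blinded to clinical data. Broth microdilution in cation-adjusted Mueller-Hinton II broth per CLSI, with inocula of ~5×10^4, 5×10^5, 5×10^6 or 5×10^7 CFU/ml. Inocula were set by optical density and spot-checked by CFU counts. Plates were read at 24 h. Values are the percentage of strains inhibited at each concentration.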

Staphylococcus aureus [11] = assay: Antibacterial activity against methicillin-susceptible Staphylococcus aureus using 5x10^5 CFU/ml standard inoculum assessed as bacterial growth inhibition at 64 ug/ml; format: functional; design: scale not given: the % may be the effect or the level left; summary of the method: as §1
Staphylococcus aureus [12] = assay: Antibacterial activity against methicillin-susceptible Staphylococcus aureus using 5x10^5 CFU/ml standard inoculum assessed as bacterial growth inhibition at >= 128 ug/ml; format: functional; design: scale not given: the % may be the effect or the level left; summary of the method: as §1
Staphylococcus aureus [13] = assay: Antibacterial activity against methicillin-susceptible Staphylococcus aureus using 5x10^6 CFU/ml intermediate inoculum assessed as bacterial growth inhibition at 64 ug/ml; format: functional; design: scale not given: the % may be the effect or the level left; summary of the method: as §1
Staphylococcus aureus [14] = assay: Antibacterial activity against methicillin-susceptible Staphylococcus aureus using 5x10^6 CFU/ml intermediate inoculum assessed as bacterial growth inhibition at <= […] ug/ml; format: functional; design: scale not given: the % may be the effect or the level left
Staphylococcus aureus [15] = assay: Antibacterial activity against methicillin-susceptible Staphylococcus aureus using 5x10^5 CFU/ml standard inoculum assessed as bacterial growth inhibition at 8 ug/ml; format: functional; design: scale not given: the % may be the effect or the level left; summary of the method: as §1
Staphylococcus aureus [16] = assay: Antibacterial activity against methicillin-susceptible Staphylococcus aureus using 5x10^7 CFU/ml high inoculum assessed as bacterial growth inhibition at 64 ug/ml; format: functional; design: scale not given: the % may be the effect or the level left; summary of the method: as §1
Staphylococcus aureus [17] = assay: Antibacterial activity against methicillin-susceptible Staphylococcus aureus using 5x10^5 CFU/ml standard inoculum assessed as bacterial growth inhibition at 2 ug/ml; format: functional; design: scale not given: the % may be the effect or the level left; summary of the method: as §1
Staphylococcus aureus [18] = assay: Antibacterial activity against methicillin-susceptible Staphylococcus aureus using 5x10^5 CFU/ml standard inoculum assessed as bacterial growth inhibition at 32 ug/ml; format: functional; design: scale not given: the % may be the effect or the level left; summary of the method: as §1
Staphylococcus aureus [19] = assay: Antibacterial activity against methicillin-susceptible Staphylococcus aureus using 5x10^6 CFU/ml intermediate inoculum assessed as bacterial growth inhibition at 4 ug/ml; format: functional; design: scale not given: the % may be the effect or the level left; summary of the method: as §1
Staphylococcus aureus [20] = assay: Antibacterial activity against methicillin-susceptible Staphylococcus aureus using 5x10^6 CFU/ml intermediate inoculum assessed as bacterial growth inhibition at >= 128 ug/ml; format: functional; design: scale not given: the % may be the effect or the level left; summary of the method: as §1
[21] = Drug level in bone of methicillin-susceptible Staphylococcus aureus infected human after 60 mins; format: ADME, tissue-based, Bone element; conditions: read-out: Drug uptake
Staphylococcus aureus [22] = assay: Antibacterial activity against methicillin-susceptible Staphylococcus aureus using 5x10^6 CFU/ml intermediate inoculum assessed as bacterial growth inhibition at 2 ug/ml; format: functional; design: scale not given: the % may be the effect or the level left; summary of the method: as §1
Staphylococcus aureus [23] = assay: Antibacterial activity against methicillin-susceptible Staphylococcus aureus using 5x10^4 CFU/ml low inoculum assessed as bacterial growth inhibition at <= […] ug/ml; format: functional; design: scale not given: the % may be the effect or the level left
Staphylococcus aureus [24] = assay: Antibacterial activity against methicillin-susceptible Staphylococcus aureus using 5x10^4 CFU/ml low inoculum assessed as bacterial growth inhibition at 8 ug/ml; format: functional; design: scale not given: the % may be the effect or the level left; summary of the method: as §1
Staphylococcus aureus [25] = assay: Antibacterial activity against methicillin-susceptible Staphylococcus aureus using 5x10^7 CFU/ml high inoculum assessed as bacterial growth inhibition at 32 ug/ml; format: functional; design: scale not given: the % may be the effect or the level left; summary of the method: as §1
Staphylococcus aureus [26] = assay: Antibacterial activity against methicillin-susceptible Staphylococcus aureus using 5x10^4 CFU/ml low inoculum assessed as bacterial growth inhibition at 32 ug/ml; format: functional; design: scale not given: the % may be the effect or the level left; summary of the method: as §1
Staphylococcus aureus [27] = assay: Antibacterial activity against methicillin-susceptible Staphylococcus aureus using 5x10^6 CFU/ml intermediate inoculum assessed as bacterial growth inhibition at 16 ug/ml; format: functional; design: scale not given: the % may be the effect or the level left; summary of the method: as §1
Staphylococcus aureus [28] = assay: Antibacterial activity against methicillin-susceptible Staphylococcus aureus using 5x10^6 CFU/ml intermediate inoculum assessed as bacterial growth inhibition at 8 ug/ml; format: functional; design: scale not given: the % may be the effect or the level left; summary of the method: as §1
Staphylococcus aureus [29] = assay: Antibacterial activity against methicillin-susceptible Staphylococcus aureus using 5x10^4 CFU/ml low inoculum assessed as bacterial growth inhibition at 64 ug/ml; format: functional; design: scale not given: the % may be the effect or the level left; summary of the method: as §1
Staphylococcus aureus [30] = assay: Antibacterial activity against methicillin-susceptible Staphylococcus aureus using 5x10^7 CFU/ml high inoculum assessed as bacterial growth inhibition at 16 ug/ml; format: functional; design: scale not given: the % may be the effect or the level left; summary of the method: as §1
Staphylococcus aureus [31] = assay: Antibacterial activity against methicillin-susceptible Staphylococcus aureus using 5x10^7 CFU/ml high inoculum assessed as bacterial growth inhibition at <= […] ug/ml; format: functional; design: scale not given: the % may be the effect or the level left
Staphylococcus aureus [32] = assay: Antibacterial activity against methicillin-susceptible Staphylococcus aureus using 5x10^7 CFU/ml high inoculum assessed as bacterial growth inhibition at 2 ug/ml; format: functional; design: scale not given: the % may be the effect or the level left; summary of the method: as §1
Staphylococcus aureus [33] = assay: Antibacterial activity against methicillin-susceptible Staphylococcus aureus using 5x10^4 CFU/ml low inoculum assessed as bacterial growth inhibition at 4 ug/ml; format: functional; design: scale not given: the % may be the effect or the level left; summary of the method: as §1
Staphylococcus aureus [34] = assay: Antibacterial activity against methicillin-susceptible Staphylococcus aureus using 5x10^4 CFU/ml low inoculum assessed as bacterial growth inhibition at 2 ug/ml; format: functional; design: scale not given: the % may be the effect or the level left; summary of the method: as §1
Staphylococcus aureus [35] = assay: Antibacterial activity against methicillin-susceptible Staphylococcus aureus using 5x10^4 CFU/ml low inoculum assessed as bacterial growth inhibition at 16 ug/ml; format: functional; design: scale not given: the % may be the effect or the level left; summary of the method: as §1
Staphylococcus aureus [36] = assay: Antibacterial activity against methicillin-susceptible Staphylococcus aureus using 5x10^6 CFU/ml intermediate inoculum assessed as bacterial growth inhibition at 32 ug/ml; format: functional; design: scale not given: the % may be the effect or the level left; summary of the method: as §1
Staphylococcus aureus [37] = assay: Antibacterial activity against methicillin-susceptible Staphylococcus aureus using 5x10^4 CFU/ml low inoculum assessed as bacterial growth inhibition at >= 128 ug/ml; format: functional; design: scale not given: the % may be the effect or the level left; summary of the method: as §1
Staphylococcus aureus [38] = assay: Antibacterial activity against methicillin-susceptible Staphylococcus aureus using 5x10^5 CFU/ml standard inoculum assessed as bacterial growth inhibition at 4 ug/ml; format: functional; design: scale not given: the % may be the effect or the level left; summary of the method: as §1
Staphylococcus aureus [39] = assay: Antibacterial activity against methicillin-susceptible Staphylococcus aureus using 5x10^7 CFU/ml high inoculum assessed as bacterial growth inhibition at 8 ug/ml; format: functional; design: scale not given: the % may be the effect or the level left; summary of the method: as §1
[40] = Drug level in human serum at 1 g, iv after 4 hrs; format: ADME, organism-based; conditions: read-out: Drug uptake
Staphylococcus aureus [41] = assay: Antibacterial activity against methicillin-susceptible Staphylococcus aureus using 5x10^7 CFU/ml high inoculum assessed as bacterial growth inhibition at 4 ug/ml; format: functional; design: scale not given: the % may be the effect or the level left; summary of the method: as §1
Staphylococcus aureus [42] = assay: Antibacterial activity against methicillin-susceptible Staphylococcus aureus using 5x10^5 CFU/ml standard inoculum assessed as bacterial growth inhibition at <= […] ug/ml; format: functional; design: scale not given: the % may be the effect or the level left
Staphylococcus aureus [43] = assay: Antibacterial activity against methicillin-susceptible Staphylococcus aureus using 5x10^7 CFU/ml high inoculum assessed as bacterial growth inhibition at >= 128 ug/ml; format: functional; design: scale not given: the % may be the effect or the level left; summary of the method: as §1

MIC (Staphylococcus aureus [1]): 0.5 mg/L (≈ 1.08 µM)
MIC50 (Staphylococcus aureus [1]): 1 mg/L (≈ 2.16 µM)
MIC90 (Staphylococcus aureus [1]): 2 mg/L (≈ 4.32 µM)
MIC (Staphylococcus aureus [2]): 32 mg/L (≈ 69.2 µM)
MIC50 (Staphylococcus aureus [2]): 16 mg/L (≈ 34.6 µM)
MIC90 (Staphylococcus aureus [2]): 32 mg/L (≈ 69.2 µM)
MIC50 (Staphylococcus aureus [3]): 2 mg/L (≈ 4.32 µM)
MIC90 (Staphylococcus aureus [3]): 4 mg/L (≈ 8.65 µM)
MIC (Staphylococcus aureus [4]): 0.6 mg/L (≈ 1.3 µM)
MIC90 (Staphylococcus aureus [4]): 1 mg/L (≈ 2.16 µM)
MIC50 (Staphylococcus aureus [5]): 1 mg/L (≈ 2.16 µM)
MIC (Staphylococcus aureus [6]): 8 mg/L (≈ 17.3 µM)
MIC50 (Staphylococcus aureus [6]): 4 mg/L (≈ 8.65 µM)
MIC90 (Staphylococcus aureus [6]): 32 mg/L (≈ 69.2 µM)
MIC (Staphylococcus aureus [7]): 13.6 mg/L (≈ 29.4 µM)
MIC50 (Staphylococcus aureus [7]): 8 mg/L (≈ 17.3 µM)
MIC90 (Staphylococcus aureus [7]): 64 mg/L (≈ 138 µM)
MIC (Staphylococcus aureus [8]): 0.4 mg/L (≈ 0.865 µM)
MIC50 (Staphylococcus aureus [8]): 1 mg/L (≈ 2.16 µM)
MIC90 (Staphylococcus aureus [8]): 1 mg/L (≈ 2.16 µM)
MIC (Staphylococcus aureus [9]): 1.3 mg/L (≈ 2.81 µM)
MIC50 (Staphylococcus aureus [9]): 1 mg/L (≈ 2.16 µM)
MIC90 (Staphylococcus aureus [9]): 4 mg/L (≈ 8.65 µM)
SMILES: Cn1nnnc1SCC1=C(C(=O)O)N2C(=O)[C@@H](NC(=O)[C@H](O)c3ccccc3)[C@H]2SC1 [CEFAMANDOLE]

concentration at 1 h [21]: 6.9 µg/mL
concentration at 4 h [40]: 17 µg/mL
SMILES: Cc1nnc(SCC2=C(C(=O)O)N3C(=O)[C@@H](NC(=O)Cn4cnnn4)[C@H]3SC2)s1 [CEFAZOLIN]
Activity (Staphylococcus aureus [10]): 0%
Activity (Staphylococcus aureus [11]): 0%
Activity (Staphylococcus aureus [12]): 0%
Activity (Staphylococcus aureus [13]): 3%
Activity (Staphylococcus aureus [14]): 33%
Activity (Staphylococcus aureus [15]): 0%
Activity (Staphylococcus aureus [16]): 3%
Activity (Staphylococcus aureus [17]): 5%
Activity (Staphylococcus aureus [18]): 0%
Activity (Staphylococcus aureus [19]): 8%
Activity (Staphylococcus aureus [20]): 0%
Activity (Staphylococcus aureus [22]): 50%
Activity (Staphylococcus aureus [23]): 100%
Activity (Staphylococcus aureus [24]): 0%
Activity (Staphylococcus aureus [25]): 9%
Activity (Staphylococcus aureus [26]): 0%
Activity (Staphylococcus aureus [27]): 2%
Activity (Staphylococcus aureus [28]): 2%
Activity (Staphylococcus aureus [29]): 0%
Activity (Staphylococcus aureus [30]): 5%
Activity (Staphylococcus aureus [31]): 23%
Activity (Staphylococcus aureus [32]): 12%
Activity (Staphylococcus aureus [33]): 0%
Activity (Staphylococcus aureus [34]): 0%
Activity (Staphylococcus aureus [35]): 0%
Activity (Staphylococcus aureus [36]): 1%
Activity (Staphylococcus aureus [37]): 0%
Activity (Staphylococcus aureus [38]): 6%
Activity (Staphylococcus aureus [39]): 24%
Activity (Staphylococcus aureus [41]): 20%
Activity (Staphylococcus aureus [42]): 89%
Activity (Staphylococcus aureus [43]): 2%

Source: ChEMBL document CHEMBL1649557 (Antimicrob Agents Chemother, 2009)
